Source: PubChem BioAssay (several laboratories)
Rows were chosen to be rich in hits. Some 2.9% of all compounds tested hit in one or more screens of this group.
SENP8 block-1: human SENP8 protease inhibitors, primary screen, biochemical, fluorescence, Nedd8 protein substrate, uHTS. Sentrin-specific protease 8 (Homo sapiens), Q96LD8. recombinant SENP8. 360,000 compounds, 0.64% hits. inhibition, % at 20 µM. AID 602440, 2012; in the data active means inhibition mostly above about 40%, no sharp cut-off; inactive means mostly below about 27%
HSP90 inh: HSP90 inhibitors, primary screen, cell lysate, luminescence; Rabbit reticulocyte lysate, luciferase refolding luminescence, 3 h; inhibition, % at 5.6 µM; Heat shock protein HSP 90 (rabbit reticulocyte lysate; luciferase refolding); 290,000 compounds, 0.91% hits;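 active means inhibition above the screen-wide mean plus 3 SD, computed separately per campaign, cut at about 16% in these data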;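 further: 0% = DMSO wells and 100% = 60 µM geldanamycin wells; inhibitors lower the luminescence because luciferase stays unfolded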
SENP1 FRET inh: human SENP1 catalytic domain inhibitors, primary screen, biochemical, FRET, uHTS | AID 624204, 2012 | recombinant SENP1 catalytic domain, CyPet-SUMO1-YPet FRET cleavage | 360,000 compounds, 0.21% hits | inhibition, % at 10 µM | Sentrin-specific protease 1 (Homo sapiens), Q9P0U3;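 active means inhibition at least 30% at 10 µM, raw YFP signal under a set limit, fluorescence ratio 0.5 to 1.5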;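 further: 0% = enzyme with DMSO and 100% = no enzyme wells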
Target sequence (Q9P0U3 419-644 limits assumed): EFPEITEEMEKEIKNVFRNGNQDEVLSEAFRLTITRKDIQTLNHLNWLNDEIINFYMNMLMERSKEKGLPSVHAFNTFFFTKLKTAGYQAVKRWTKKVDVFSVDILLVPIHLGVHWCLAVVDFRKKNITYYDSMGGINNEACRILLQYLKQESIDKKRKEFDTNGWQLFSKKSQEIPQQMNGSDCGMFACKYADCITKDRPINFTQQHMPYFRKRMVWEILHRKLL
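Assay system – human recombinant His6-tagged SENP1 catalytic domain enzyme · Input – SENP1 enzyme, 20 pM final · Buffer or medium – Tris pH 8 buffer plus EDTA, NaCl, BME, BSA, NP40, catalase · Schedule – 50 min reaction at room temperature · Technique – FRET read of cyan and yellow fluorescence · Control set – no-enzyme wells low, DMSO-plus-enzyme wells high control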
SENP6 inh: SENP6 protease inhibitors, primary screen, biochemical, luminescence, uHTS. Sentrin-specific protease 6 (Homo sapiens), Q9GZR1. Recombinant SENP6 catalytic domain, aminoluciferin luminescence. 330,000 compounds, 1.8% hits. inhibition, % at 10 µM;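 active means inhibition above about 50% at the single tested dose, limit read from the data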;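 further: plate controls were DMSO wells with enzyme for no effect and DMSO wells lacking enzyme for full effect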
Target sequence (Q9GZR1 628-1112 limits assumed): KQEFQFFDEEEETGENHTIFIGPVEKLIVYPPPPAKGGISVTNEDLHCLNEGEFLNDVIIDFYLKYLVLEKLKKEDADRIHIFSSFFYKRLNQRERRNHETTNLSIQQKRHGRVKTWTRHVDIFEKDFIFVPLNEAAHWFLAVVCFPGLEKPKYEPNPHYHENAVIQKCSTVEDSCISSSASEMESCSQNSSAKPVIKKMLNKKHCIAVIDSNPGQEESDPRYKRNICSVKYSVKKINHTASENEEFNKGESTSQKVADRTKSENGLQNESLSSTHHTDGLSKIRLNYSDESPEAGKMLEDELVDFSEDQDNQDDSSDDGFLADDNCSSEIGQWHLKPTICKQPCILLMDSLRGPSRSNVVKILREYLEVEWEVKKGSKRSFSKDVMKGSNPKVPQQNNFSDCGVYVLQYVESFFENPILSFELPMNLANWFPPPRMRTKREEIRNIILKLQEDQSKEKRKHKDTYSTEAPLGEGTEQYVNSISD
SENP8 block-2: SENP8 protease inhibitors, primary screen, biochemical, luminescence; inhibition, % at 10 µM; purified SENP8, Z-RLRGG-aminoluciferin cleavage; 330,000 compounds, 1.2% hits; Sentrin-specific protease 8 (Homo sapiens), Q96LD8; AID 2540, 2010; in the data active means inhibition above about 50%
SENP7 block: SENP7 protease inhibitors, primary screen, biochemical, luminescence, uHTS; Sentrin-specific protease 7 (Homo sapiens), Q9BQF6; recombinant SENP7, Z-RLRGG-aminoluciferin luminescence, 40 min; inhibition, % at 5 µM; 330,000 compounds, 1.5% hits;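 active means inhibition above about 50% at the single test dose, limit read from the data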;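 further: plate controls were DMSO with enzyme for no effect and no enzyme buffer wells for full effect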
SENP8 inh conf: human SENP8 protease inhibitors, confirmation, biochemical, Nedd8 protein substrate, single concentration. purified SENP8, Nedd8-AMC/pro-Nedd8 cleavage fluorescence, 30 min. 1,400 compounds, 15% hits. shares compounds with SENP8 block-1. AID 624319, 2012. inhibition, % at 25 µM; in the data active means inhibition mostly above about 39%, no sharp cut-off; inactive means mostly below about 34%
An asterisk follows results filed as active; / = not tested or not shown.

SMILES | SENP8 block-1 | HSP90 inh | SENP1 FRET inh | SENP6 inh | SENP8 block-2 | SENP7 block | SENP8 inh conf
CCOC(=O)C1(Cc2cccc(OC)c2)CCCN(C(=O)c2cc(C)oc2C)C1 (stereo not drawn) | 4.6 | -2.6 | -1.0 | 4.3 | 3.8 | 3.2 | /
O=C(CCNS(=O)(=O)c1ccc(Br)cc1)NCc1ccco1 | 7.7 | / | -4.0 | -12.8 | -3.6 | 6.4 | /
CC(NC(=O)Nc1ccc(O)cc1)(C(F)(F)F)C(F)(F)F | 77.6* | 7.0 | 0.5 | -12.5 | -0.8 | 9.2 | 17.6
COc1cccc(NC(=O)CN(C)C(=O)CC2CCCCC2)c1 | 16.0 | / | -0.2 | -12.8 | 6.4 | 3.5 | /
Cc1ccc(-n2c(=O)cc(N3CCCCCC3)[nH]c2=O)cc1 | 44.9* | -0.1 | 1.6 | -18.6 | -6.0 | 6.4 | 13.7
Cc1cc(C)c(NC(=O)CSCc2c(C)noc2C)c(C)c1 | 8.5 | / | 1.2 | 6.9 | 6.4 | 3.4 | /
COc1cccc(C(=O)O)c1OS(=O)(=O)c1ccc(C)cc1 | 8.8 | / | 0.8 | / | / | / | /
Cc1ccc2c(c1)C(=O)CCN2 | -47.8 | 1.2 | 29.9 | -5.7 | 0.2 | -2.9 | /
O=C(O)CCCCCCCCCCCc1ccccc1 | 55.6* | -0.6 | -0.9 | 33.7 | 41.5 | -1.7 | 2.9
O=C(Nc1cccc2nsnc12)c1ccc(F)cc1 | -410.0 | -0.4 | -26.9 | 9.3 | -8.5 | 29.8 | /
COc1ccc(CNC(=O)Cn2ccc(N)nc2=O)cc1 | 45.3* | / | 0.7 | -21.3 | -9.2 | -6.3 | 9.0
c1ccc(-c2nn3c(-c4ccccc4)nnc3s2)cc1 | 2.7 | 5.3 | -1.4 | 0.6 | -5.5 | -2.1 | /
COC(=O)[C@@H](N)Cc1ccc(O)cc1 | / | -1.8 | / | -14.0 | -9.7 | -15.5 | /
O=C(O)c1ccc(C=C(c2nc3ccccc3s2)c2nc3ccccc3s2)cc1 | -63.2 | -1.1 | -92.3 | -18.2 | -15.4 | -16.2 | /
CCN(CC)CCCOC(=O)C(c1ccccc1)c1ccccc1 | 61.7* | 1.5 | -0.1 | -13.8 | 3.9 | 3.0 | 17.8
CC(=O)NNc1cc(N2CCOCC2)nc(N2CCOCC2)n1 | -6.7 | 5.5 | -83.8 | -7.9 | 0.5 | 23.7 | /
COc1ccccc1CNC(=O)CNC(=O)c1sc2ccccc2c1Cl | 4.7 | 4.5 | -4.0 | -3.5 | 3.8 | 1.5 | /
COC(=O)Oc1nsnc1N1CCOCC1 | 12.9 | 2.4 | -1.2 | 5.9 | 1.5 | -3.0 | /
COc1ccc(C=NNc2nc3ccccc3s2)cc1 | -236.9 | / | -0.4 | / | / | / | /
Cc1cc(N)nc(=O)n1C1CC(O)C(CO)O1 (stereo not drawn) | 5.7 | / | -3.2 | / | / | / | /
CC(=O)Nc1cc2c(cc1Br)OCCO2 | 47.1* | -1.7 | 0.4 | -7.4 | -6.8 | -6.6 | -5.8
Cn1c(-c2ccccc2)cnc1SCC(=O)N1CCCc2ccccc21 | 5.1 | 0.7 | 2.5 | -14.0 | -14.1 | -3.3 | /
CC(Sc1ccsc1[N+](=O)[O-])C(=O)NCCc1ccc(Cl)cc1 (stereo not drawn) | 41.9* | 3.1 | 0.7 | 7.6 | 5.0 | -1.5 | 15.4
CC1=C(C(=O)N2CCOCC2)CC(CC(=O)NC2CC2)C(=O)N1Cc1ccccc1 (stereo not drawn) | 0.7 | / | 1.0 | / | / | / | /
O=C(NCCCN1CCCCCC1)C1CC(=O)N(CCc2ccccc2)C1 (stereo not drawn) | 55.9* | 3.5 | -5.3 | 0.1 | 2.6 | 2.2 | 9.0
SMILES | SENP8 block-1 | HSP90 inh | SENP1 FRET inh | SENP6 inh | SENP8 block-2 | SENP7 block | SENP8 inh conf
CCCNCc1cc(OC)c(OCCC)cc1Cl | 40.4* | 3.3 | 3.7 | 1.9 | -7.1 | 1.6 | -2.9
Nc1cc(N)cc(C(=O)c2ccccc2)c1 | 43.1* | / | 0.8 | / | / | / | 77.0*
COc1cc(OC)cc(C(=O)NCC2CCCN(C(=O)c3csc(C(C)C)n3)C2)c1 (stereo not drawn) | 10.0 | -3.3 | 1.8 | 17.4 | -1.8 | -2.1 | /
O=C(NCCC(=O)N1CCC2(CC1)NCCc1[nH]cnc12)c1ccc(F)c(F)c1 | 4.9 | -3.7 | 0.0 | -20.7 | -12.7 | -5.6 | /
CCCC(=O)Nc1nnc(SCC(=O)Nc2ccc(OCC)cc2)s1 | 13.7 | / | 0.7 | / | / | / | /
Cc1ccc(/C=N/N2C(=S)SC(C)(C)C2N(O)C(=O)Nc2ccc([N+](=O)[O-])cc2)cc1 (stereo not drawn) | 40.1* | -1.0 | 1.9 | -7.8 | -1.2 | 0.8 | 5.9
CC(C)c1[nH]nc2c1C(C(C)C)C(C#N)=C(N)O2 (stereo not drawn) | 40.1* | 2.8 | 0.0 | -31.1 | -0.4 | -9.5 | 13.4
COc1ccc(N2C(=O)Cc3ccccc3C2=O)cc1 | 84.3* | -4.3 | -8.2 | 39.2 | 8.1 | 19.3 | 38.4
CN1CCC(=NNC(=O)C(=O)NC2CCCC2)CC1 | 40.3* | 0.9 | -0.4 | 1.9 | 3.6 | 6.7 | 5.2
CN(C)c1ccc(N=Cc2nc(-c3ccccc3)oc2O)cc1 | 40.4* | -1.9 | -20.7 | 7.0 | -11.7 | 31.5 | -6.4
O=C(CN1C(=O)CSC1=O)N1CCc2ccccc2C1 | 41.8* | 3.3 | -3.0 | 35.9 | -2.1 | 3.0 | 62.9*
CCCc1nc2ccccc2n1CCOc1ccccc1 | 42.2* | -1.7 | 0.6 | -10.2 | -4.1 | 7.8 | 7.2
Nc1scc2c(C(=O)O)nn(-c3ccccc3)c(=O)c12 | 40.2* | / | -2.5 | -17.5 | 11.6 | 5.5 | 20.4
COc1cc(Cl)c(NS(=O)(=O)c2ccc(-c3ccc(=O)[nH]n3)o2)c(OC)c1 | 6.0 | -4.0 | 4.2 | 8.8 | 0.8 | -10.5 | /
O=c1cc(-c2ccc(O)cc2)oc2cc(O)c([C@@H]3O[C@H](CO)[C@@H](O)[C@H](O)[C@H]3O)c(O)c12 | 44.7* | / | 1.4 | -19.6 | -2.2 | 6.3 | 9.6
COC(=O)C(N)CCCCN (stereo not drawn) | 43.0* | / | 2.2 | -7.7 | 4.9 | 4.5 | 5.2
COc1ccccc1/C=C1\SC(=S)N(CCC(=O)Nc2nnc(C)s2)C1=O | 15.3 | -1.9 | 1.5 | -13.1 | 0.1 | -1.6 | /
COc1ccc(CNC(=O)Nc2cc(C)cc(C)c2)cc1 | 42.9* | 4.0 | 2.3 | 1.4 | -10.9 | -3.5 | 0.7
